Experimental data published in ChEMBL document CHEMBL1134682, “A novel series of 2,6,7-substituted 2,3-dihydro-1,4-benzodioxin and 2,6,7-substituted 1,4-benzodioxin derivatives as lipid peroxidation inhibitors. Structure-activity relationships for high inhibition of human low-density lipoprotein peroxidation” (J Med Chem, 2001).
Active and inactive are the calls of the source. No cut-off for these calls is given here.

Tests used:
[1] = organism: Rattus norvegicus; assay: Inhibitory concentration against KCl induced rat thoracic aorta contraction; assay type: functional
How it was run: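 Isolated rat aorta was contracted with hyperpotassic KCl (60 mM). Inhibition of contraction was measured over eight increasing concentrations (10⁻⁸ to 3 × 10⁻⁵ M), each in duplicate, on two preparations. IC50 came from the concentration–response curve by linear regression.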

[2] = organism: Homo sapiens; assay: Concentration inhibiting 50% of the copper induced lipid peroxidation determined using the thiobarbituric acid reactive substance and expressed as an MDA equivalent; assay type: functional
How it was run: (§1)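 Human LDL was isolated by ultracentrifugation (1.019 < d < 1.063) from pooled EDTA (0.04%) plasma of healthy normolipidemic donors. Oxidation was driven by Cu²⁺ for 3 h at 37 °C, with compounds in DMSO added just before. TBARS was read by the Yagi method as MDA equivalents. Ten concentrations from 10⁻⁷ to 10⁻³ M were run in duplicate, with IC50 by linear regression. A ratio versus probucol corrected for LDL batch.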

[3] = organism: Homo sapiens; assay: Tested for the activity ratio versus probucol; assay type: functional; how it was run: as §1
[4] = tested on: Mus musculus; assay: Compound was tested for the time before the first gasps after ip administration of 2.5 mg/kg in hypoxia test; assay type: functional; conditions: route intraperitoneal
How it was run: (§2)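 Male Swiss CD1 mice (25–30 g) were housed 1 week at 20–22 °C, 55% humidity, 12/12 light cycle. Compound was given ip 30 min before placing each mouse in a small box flushed with 96% N₂/4% O₂ at 12 L/min. Read-out was the time until the first gasps. Vincamine was the reference.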

[5] = tested on: Mus musculus; assay: Compound was tested for change in the total cholesterol after (po) administration of 300 mg/kg in mice; assay type: functional
How it was run: (§3)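 Groups of six mice were made hypercholesterolaemic by a high-cholesterol, cholic-acid diet for 7 days. Compound was dosed po, half on day 6 and half on day 7, then mice were fasted overnight without food or water. Serum total cholesterol and heparin-precipitated LDL-VLDL were compared with hypercholesterolaemic controls.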

[6] = tested on: Mus musculus; assay: Compound was tested for the time before the first gasps after ip administration of 20 mg/kg in hypoxia test; assay type: functional; conditions: route intraperitoneal; how it was run: as §2
[7] = tested on: Mus musculus; assay: Compound was tested for the time before the first gasps after ip administration of 1 mg/kg in hypoxia test; assay type: functional; conditions: route intraperitoneal; how it was run: as §2
[8] = tested on: Mus musculus; assay: Compound was tested for change in the LDL-VLDL fraction after (po) administration of 100 mg/kg in mice; assay type: functional; how it was run: as §3
[9] = tested on: Mus musculus; assay: Compound was tested for change in the total cholesterol after (po) administration of 100 mg/kg in mice; assay type: functional; how it was run: as §3
[10] = organism: Homo sapiens; assay: Concentration inhibiting 50% of the copper induced lipid peroxidation determined using th e thiobarbituric acid reactive substance and expressed as an MDA equivalent; Peroxidant; assay type: functional; how it was run: as §1
[11] = tested on: Mus musculus; assay: Compound was tested for change in the LDL-VLDL fraction after (po) administration of 300 mg/kg in mice; assay type: functional; how it was run: as §3
[12] = tested on: Mus musculus; assay: Compound was tested for the time before the first gasps after ip administration of 2.5 mg/kg in hypoxia test; inactive; assay type: functional, organism-based; parameters: dose 2.5 mg/kg; how it was run: as §2
[13] = organism: Homo sapiens; assay: Compound was tested for the activity ratio versus probucol; assay type: functional; how it was run: as §1
[14] = organism: Homo sapiens; assay: Concentration inhibiting 50% of the copper induced lipid peroxidation determined using th e thiobarbituric acid reactive substance and expressed as an MDA equivalent; assay type: functional; how it was run: as §1

Row | Compound | IC50 [1] [nM] | IC50 [2] [nM] | Ratio [3] | other results
1 | O=C(C1=COc2ccccc2O1)N1CCN(C(c2ccc(F)cc2)c2ccc(F)cc2)CC1 | 1800 | – | – | –
2 | Oc1ccc2c(c1)OC=C(CN1CCC(=C(c3ccc(F)cc3)c3ccc(F)cc3)CC1)O2 | – | < 100 | >45 | –
3 | CCCCN(C(=O)C1=COc2cc(O)c(C(C)(C)C)cc2O1)c1ccccc1 | – | 200 | 5 | –
4 | O=C(C1=COc2cc(O)ccc2O1)N1CCN(C(c2ccc(F)cc2)c2ccc(F)cc2)CC1 | 560 | < 100 | >45 | Time [4]: 108 s; Change [5]: -7%; Time [6]: 67 s; Time [7]: 55 s
5 | COc1ccc(CN2CCN(C(=O)C3COc4ccc(O)cc4O3)CC2)c(OC)c1OC (configuration not stated) | – | 1700 | 3 | –
6 | CC(C)(Oc1ccc(CCNC(=O)c2ccc(Cl)cc2)cc1)C(=O)O [BEZAFIBRATE] | – | – | – | Change [8]: -20%; Change [9]: -25%
7 | O=C(C1=COc2ccc(O)cc2O1)N1CCN(C(c2ccc(F)cc2)c2ccc(F)cc2)CC1 | – | 700 | 2.9 | –
8 | CCCCN(C(=O)C1=COc2ccc(O)cc2O1)c1ccccc1 | – | 400 | 2 | –
9 | O=C(C1COc2cc(O)ccc2O1)N1CCN(C(c2ccc(F)cc2)c2ccc(F)cc2)CC1 (configuration not stated) | 3000 | 3000 | 1.7 | –
10 | Oc1ccc2c(c1)OC=C(C(=S)N1CCN(C(c3ccc(F)cc3)c3ccc(F)cc3)CC1)O2 | – | 9000 | 0.5 | –
11 | O=C(C1=COc2cc(O)ccc2O1)N1CCC(=C(c2ccc(F)cc2)c2ccc(F)cc2)CC1 | – | 500 | 2 | –
12 | O=C(Oc1ccc2c(c1)OC=C(C(=O)N1CCN(C(c3ccc(F)cc3)c3ccc(F)cc3)CC1)O2)c1cccnc1 | – | – | – | IC50 [10]: Peroxidant
13 | CCCCN(C(=O)C1=COc2cc(O)ccc2O1)c1ccccc1 | – | 1000 | 2 | –
14 | Nc1ccc2c(c1)OC=C(C(=O)N1CCN(C(c3ccc(F)cc3)c3ccc(F)cc3)CC1)O2 | – | 35000 | 0.1 | –
15 | CC(C)(C)c1cc2c(cc1O)OC=C(C(=O)N1CCN(C(c3ccc(F)cc3)c3ccc(F)cc3)CC1)O2 | 3100 | 1000 | 5 | –
16 | Oc1ccc2c(c1)OC=C(CN1CCN(C(c3ccc(F)cc3)c3ccc(F)cc3)CC1)O2 | 570 | 1000 | 5 | Time [4]: 65 s; Change [5]: -48%; Change [8]: -35%; Time [6]: 60 s; Change [9]: -33%; Time [7]: 78 s; Change [11]: -52%
17 | CC[C@]12CCCN3CCc4c(n(c5ccccc45)[C@@](O)(C(=O)OC)C1)[C@@H]32 [VINCAMINE] | – | – | – | Time [6]: 147 s; IA [12]: inactive
18 | Fc1ccc(C(c2ccc(F)cc2)N2CCN(C/C=C/c3ccccc3)CC2)cc1 [FLUNARIZINE] | 270 | – | – | –
19 | O=C(C1COc2ccc(O)cc2O1)N1CCN(C(c2ccc(F)cc2)c2ccc(F)cc2)CC1 (configuration not stated) | 2200 | 200 | 10 | –
20 | COc1ccc(CN2CCN(C(=O)C3=COc4ccc(O)cc4O3)CC2)c(OC)c1OC | – | 3000 | 1.7 | –
21 | O=C(Nc1ccccc1)C1=COc2ccc(O)cc2O1 | – | – | – | Ratio [13]: 4; IC50 [14]: 500 nM
22 | COc1ccc2c(c1)OC=C(C(=O)N1CCN(C(c3ccc(F)cc3)c3ccc(F)cc3)CC1)O2 | – | > 100000 | <0.005 | –
